The list is not random: actives were taken first. Their share in the collection is about 1.7%.
DNMT1 inh: human DNMT1 methyltransferase inhibitors, primary screen, biochemical, molecular beacon, fluorescence, HinP1I cleavage, uHTS; DNA (cytosine-5)-methyltransferase 1 (Homo sapiens), P26358; inhibition (reported as % activation of signal), % at 10 µM; 0.83% of 360,000 active; AID 588458, 2011; in the data active = inhibition above about 50%
Target sequence (P26358 504-1616 limits assumed): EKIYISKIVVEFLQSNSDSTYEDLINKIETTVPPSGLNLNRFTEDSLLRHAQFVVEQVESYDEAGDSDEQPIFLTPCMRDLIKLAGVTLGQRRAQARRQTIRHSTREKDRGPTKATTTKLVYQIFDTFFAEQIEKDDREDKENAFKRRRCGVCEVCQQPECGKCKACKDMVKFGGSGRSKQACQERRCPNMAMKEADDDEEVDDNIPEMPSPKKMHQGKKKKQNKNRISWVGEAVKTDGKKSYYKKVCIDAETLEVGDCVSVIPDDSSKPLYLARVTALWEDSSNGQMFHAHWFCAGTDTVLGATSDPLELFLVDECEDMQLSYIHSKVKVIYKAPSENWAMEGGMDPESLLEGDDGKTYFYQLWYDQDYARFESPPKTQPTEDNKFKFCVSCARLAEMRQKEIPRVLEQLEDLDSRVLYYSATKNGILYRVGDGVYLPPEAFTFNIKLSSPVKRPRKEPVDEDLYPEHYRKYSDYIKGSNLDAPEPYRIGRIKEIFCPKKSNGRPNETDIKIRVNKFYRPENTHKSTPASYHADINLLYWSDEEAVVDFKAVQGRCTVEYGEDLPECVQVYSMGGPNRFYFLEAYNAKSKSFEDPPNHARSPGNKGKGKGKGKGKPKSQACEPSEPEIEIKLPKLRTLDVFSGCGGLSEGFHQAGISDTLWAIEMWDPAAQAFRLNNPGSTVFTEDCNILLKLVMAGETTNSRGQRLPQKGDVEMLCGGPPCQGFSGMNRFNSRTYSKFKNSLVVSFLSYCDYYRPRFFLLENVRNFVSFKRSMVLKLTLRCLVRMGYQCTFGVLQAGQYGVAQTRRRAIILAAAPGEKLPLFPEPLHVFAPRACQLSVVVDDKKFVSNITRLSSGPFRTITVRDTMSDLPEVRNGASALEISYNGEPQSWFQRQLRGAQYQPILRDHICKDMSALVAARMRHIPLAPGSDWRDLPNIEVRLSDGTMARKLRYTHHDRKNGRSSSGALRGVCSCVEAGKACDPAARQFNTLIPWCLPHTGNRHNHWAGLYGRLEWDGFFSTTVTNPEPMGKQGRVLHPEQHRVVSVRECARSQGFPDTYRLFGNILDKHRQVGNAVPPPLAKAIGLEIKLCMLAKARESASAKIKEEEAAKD
SUMO1 PPI mod: modulators of SUMO1 protein-protein interactions, primary screen, biochemical, uHTS | Small ubiquitin-related modifier 1 (Homo sapiens), P63165 | SUMO1 binding to a labelled peptide, TR-FRET, 1 h | inhibition, % at 20 µM | 0.33% of 360,000 active; in the data active = inhibition above about 37%
LMPTP block: LMPTP phosphatase inhibitors, primary screen, biochemical, fluorescence intensity, uHTS. Low molecular weight phosphotyrosine protein phosphatase (Homo sapiens), P24666. recombinant LMPTP-A, OMFP fluorogenic substrate. inhibition, % at 20 µM. 0.22% of 360,000 active;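 active = compounds that cut the enzyme signal by at least half of the control window in the single-dose screen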;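 note: plate controls were DMSO wells with enzyme plus substrate for no effect and substrate without enzyme for full effect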
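Assay system: LMPTP-A phosphatase enzyme | Input: 0.625 nM enzyme | Also added: Fluorogenic phosphatase substrate OMFP at 400 µM final | Compound dosing: One test concentration per compound, 20 µM, with 3% DMSO overall | Schedule: 50 min enzyme reaction at room temperature, protected from light | Signal: Fluorescence intensity | Benchmarks: no-enzyme and uninhibited controls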
STEP block: STEP phosphatase inhibitors, primary screen, biochemical, fluorescence intensity, uHTS. 0.25% of 360,000 active. recombinant STEP, OMFP fluorogenic substrate. Tyrosine-protein phosphatase non-receptor type 5 (Homo sapiens), P54829. inhibition, % at 20 µM;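 active = inhibition at 20 µM, scaled per plate between control wells, above about 37%, limit read from the data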;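 note: 0% = DMSO with enzyme and substrate and 100% = substrate only without enzyme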
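Assay system: isolated STEP enzyme. Buffer or medium: pH 6.0 Bis-Tris with DTT and Tween 20. Also added: fluorogenic phosphatase substrate OMFP at 25 µM final. Dosing: 20 µM, 1% DMSO. Timing: 20 min reaction, room temperature, in the dark. Measured by: fluorescence intensity, excitation 480 nm, emission 540 nm. Evaluation: normalized % inhibition.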
Scp1 inh: Scp-1 phosphatase inhibitors, primary screen, biochemical, colorimetric, uHTS; inhibition, % at 20 µM; 0.88% of 340,000 active; Recombinant Scp1, phosphopeptide, malachite green phosphate absorbance;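 active = inhibition above about 50% at 20 µM, limit read from the data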;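 note: plate controls were DMSO wells with enzyme for no effect and wells lacking enzyme for full effect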
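assay system = SCP-1 phosphatase catalytic domain, residues 76-261 | buffer or medium = 50 mM Tris acetate pH 5.5, 0.005% Tween-20, 10 mM MgCl2 | incubation = enzyme reaction 45 min at room temperature, colour 5 min, stabilisation 30 min | signal = Phosphate-binding colour reagent, absorbance read at 630 nm | measure = % inhibition at 20 µM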
* = called active by the depositor; x = no result shown.

SMILES	DNMT1 inh	SUMO1 PPI mod	LMPTP block	STEP block	Scp1 inh
Cc1ccc(OCc2cc(C(=O)N(C)C3CCCc4ccccc43)no2)cc1C (stereo not drawn)	15	1	5	-1	x
CC(=O)C1CCC2C3CC=C4CC(SC(=N)N)CCC4(C)C3CCC12C (stereo not drawn)	5	-54	63*	5	17
S=C(Nc1ccccc1Cl)NC1CCN(Cc2ccccc2)CC1	-2	-1	-1	-2	-3
COc1ccc(/C=N/OCC(=O)N=Nc2c(O)[nH]c3ccc(Br)cc23)cc1	79*	-9	5	3	-3
Cc1cc(-c2csc(NCc3ccccc3)n2)c(C)n1C	75*	-1	16	7	9
Cc1cc(/C=C2/SC(=S)N(c3cccc(C(F)(F)F)c3)C2=O)c(C)n1-c1cccnc1	51*	-13	7	2	2
O=C1c2ccccc2C(=O)C1c1ccnc2ccccc12	56*	21	2	-13	-8
O=C(Cn1cc(COc2ccc(Br)cc2)nn1)c1ccc(O)cc1	-3	-3	1	2	1
O=[N+]([O-])c1cccc(/C=N/Nc2nc(C(Cl)(Cl)Cl)nc3ccccc23)c1	-2	0	-2	0	-1
Cc1ccc(S(=O)(=O)Nc2c(C)nn(C)c2C)c(C)c1	4	1	-1	2	-3
Cc1cccc(C)c1NC(=O)C1c2cccc[n+]2CC(=O)N1Cc1ccc2c(c1)OCO2 (stereo not drawn)	-9	0	-1	2	5
C[C@H](CO)N1C[C@H](C)[C@H](CN(C)C(=O)c2ccc3ccn(C)c3c2)OCc2cnnn2CCCC1=O	4	-4	-3	0	x
Cc1ccc(-n2c(C)cc(/C=N/Nc3ccc([N+](=O)[O-])cn3)c2C)cc1	1	-5	0	0	102*
O=C(CN(Cc1ccccc1)C(=O)CCC(=O)Nc1nccs1)NCC1CCCO1 (stereo not drawn)	-2	4	0	-2	14
Cc1ccc(S(=O)(=O)c2c(N)n(CCC(C)C)c3nc4ccccc4nc23)cc1	29	42*	6	2	-1
CN(C)/C=C/C(=O)c1ccc(OCCN(C)c2ccccn2)cc1	-1	18	51*	-1	-7
Cc1nn(C)c(C)c1N1C(=O)c2cccc3c(N)ccc(c23)C1=O	93*	-47	-11	-150	-11
O=C(O)CCN1C(=O)c2ccc(NC(=O)c3ccco3)cc2C1=O	-4	-14	0	-2	2
CCOc1ccc(NC(=O)CN(C)C(=O)C2CC(=O)N(c3cccc(SC)c3)C2)cc1OCC (stereo not drawn)	-3	7	-1	1	-10
Cc1ccc(C2=NOC(=O)/C2=C\C=C\c2ccccc2)cc1	28	41*	2	-2	-10
O=C(/C=C/c1ccco1)NC(=S)Nc1ccc(C(=O)O)cc1	91*	26	0	28	52*
CN(Cc1c(C(=O)N/N=C/c2cc(F)ccc2F)nnn1-c1nonc1N)C1CCCCC1	9	3	0	-2	-5
Nc1nc(N)c(Cc2ccc(Cl)cc2Cl)c(N)n1	2	-2	64*	2	-7
O=C(COC(=O)c1ccc2ccccc2c1O)NCC(F)(F)F	-10	-5	0	0	4
O=C(/C=C/c1cc[n+](CC(=O)c2ccc3cccc4c3c2CC4)cc1)c1ccc2cccc3c2c1CC3	102*	132*	54*	19	17
SMILES	DNMT1 inh	SUMO1 PPI mod	LMPTP block	STEP block	Scp1 inh
Cc1[nH]c2ccc(C(=O)OCC(=O)Nc3cccc(S(N)(=O)=O)c3)cc2c1C	-19	60*	1	1	-5
COc1ccc([N+](=O)[O-])cc1NC(=S)NC(C)=O	2	-11	1	-4	-6
Cc1nn(CCc2nn[nH]n2)c2nc(C(F)(F)F)cc(C(F)(F)F)c12	1	1	1	-6	-7
O=C(Nc1ccc2oc(=O)ccc2c1)c1ccc(-c2cccc([N+](=O)[O-])c2)o1	22	75*	54*	28	32
CSc1nc(N(C)CCO)c2sc3nc(-c4ccco4)c4c(c3c2n1)CCC4	37	25	2	5	79*
CN(C)S(=O)(=O)c1cc(NC(=O)c2cc(=O)c3ccccc3o2)ccc1Cl	-3	-15	1	0	-8
O=C(NCCNC(=O)c1ccc(Br)o1)c1cccnc1	1	-2	-2	-1	-5
COc1cc(/C=N/Nc2ccc(F)cc2F)cc(OC)c1OC	0	-4	1	2	-9
CCOc1ccccc1NC(=S)N(CCCN1CCOCC1)Cc1cn(C)c2ccccc12	0	4	-1	5	1
COc1cc(C#Cc2c(C=O)n(C)c3ccccc23)cc(OC)c1	-2	-7	0	-4	-11
CCNc1nc2c(c(=O)[nH]c(=O)n2C)n1CC(C)C	2	43*	-1	4	-12
CCc1ccc(C(=O)NNC(=O)CN2C(=O)NC(CC)(c3ccccc3)C2=O)cc1 (stereo not drawn)	1	4	-1	0	1
COc1ccc(C(=O)NNC(=O)COc2ccc(Cl)cc2)c(OC)c1	1	8	-2	-2	-2
COc1ccc(C(=O)Nc2ccccc2C(=O)NC(Cc2ccc(O)cc2)C(=O)NNC(=O)c2ccc(C)cc2)cc1 (stereo not drawn)	-8	78*	11	4	-7
Brc1cnc2nc(SCc3nc4ccccc4[nH]3)[nH]c2c1	-1	2	0	3	-8
O=C(Nc1cccc(S(=O)(=O)NC2=NCCCCC2)c1)c1cc(-c2ccco2)nc2ccccc12	97*	12	35	0	90*
COCCn1c(SCC(=O)Nc2sc(C)c(C)c2C#N)nnc1-c1ccc(OC)cc1	2	0	-1	-3	-9
O=C1CC2(CCN(C(=O)C(=O)c3c[nH]c4ccccc34)CC2)Oc2ccccc21	-2	1	-1	-1	-4
c1ccc(CSc2nnc(-c3ccco3)o2)cc1	4	44*	0	0	-10
O=C(O)c1cccc(Cn2c(Cl)c(/C=N/NC(=O)c3cc4ccccc4cc3O)sc2=O)c1	23	12	55*	4	34
